Assay outcomes deposited in PubChem by several laboratories.
Sampled rows, rich in hits. Any-hit rate of the full collection: about 3.9%.
FLuc act counter = affects firefly luciferase, flagging false hits in luciferase stimulation screens; 200,000 tested, under 10 active; ATPlite luciferase biochemical, luminescence, 10 min; 0 = ATP-free wells, 1 = DMSO control; activation factor at 10 µM; P08659;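 active = luciferase activation factor, scaled between plate controls, of at least 2 with compound at 10 µM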
Target sequence (P08659 whole entry, looked up): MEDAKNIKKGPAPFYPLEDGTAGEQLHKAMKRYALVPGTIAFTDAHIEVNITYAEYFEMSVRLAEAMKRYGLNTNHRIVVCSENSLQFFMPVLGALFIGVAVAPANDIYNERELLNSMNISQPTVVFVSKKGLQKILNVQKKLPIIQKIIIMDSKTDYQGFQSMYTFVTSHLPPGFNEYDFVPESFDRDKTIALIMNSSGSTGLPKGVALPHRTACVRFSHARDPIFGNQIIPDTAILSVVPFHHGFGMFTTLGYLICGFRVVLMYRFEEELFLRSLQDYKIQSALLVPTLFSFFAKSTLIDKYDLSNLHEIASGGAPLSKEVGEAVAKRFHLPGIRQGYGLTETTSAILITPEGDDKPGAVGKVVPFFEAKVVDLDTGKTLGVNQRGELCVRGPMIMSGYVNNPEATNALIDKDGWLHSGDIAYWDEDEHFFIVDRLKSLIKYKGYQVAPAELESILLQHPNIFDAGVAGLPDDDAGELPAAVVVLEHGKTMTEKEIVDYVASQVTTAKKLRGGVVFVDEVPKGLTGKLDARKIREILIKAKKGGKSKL
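System: luciferase plus luciferin reagent, cell-free; medium: PBS as buffer for the ATP substrate; dosing: test compounds dosed from 2 mM stocks in 100% DMSO; timing: 10 min post-reagent at room temperature; measured by: luminescence measurement of luciferase light output; evaluation: luciferase activation, seen as luminescence increase over controls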
APP 5'UTR act = APP 5'UTR luciferase reporter activation; SH-SY5Y APP 5'UTR luciferase reporter, luminescence; zero percent = DMSO vehicle wells; activation, % at 2 µM; hit rate 1% among 190,000; AID 1276;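 active = activation above a set limit, based on mean plus 3 SD of controls, cut at about 140% in these data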
Rad51 HR inh = Rad51 (human) homologous recombination inhibition; Q06609; hRad51 DNA strand exchange, fluorescence dequenching; inhibition, % at 10 µM; hit rate 0.085% among 200,000;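 active = inhibition above 40% at the single screening dose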;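 also: 0% = DMSO control wells and 100% = blanks with heterologous ssDNA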
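Material: hRad51 filaments on single-stranded DNA; Reagent: Donor/quencher-labelled 47-bp dsDNA substrate; Compound: 10 µM final, single point; Schedule: 37 °C 15-min filament assembly, 30-min compound preincubation, 15-min exchange; Technique: FRET fluorescence, excitation 485 nm, emission 520 nm; Benchmarks: control wells and blank wells on each plate.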
NF-kB neuron act = compounds increasing NF-kB expression in human neuronal cells | NF-kB reporter expression; active compounds read high | fold change at 12.5 µM | hit rate 1.6% among 190,000; in the data active = fold change above about 3.3
FLuc inhib CS = Photinus pyralis luciferase inhibition counter-screen. ATPLite firefly luciferase biochemical luminescence, 10 min. inhibition, % at 10 µM. hit rate 1.5% among 200,000;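 active = inhibition above about 50% when tested at 10 µM, limit read from the data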
STAT1 act = increases IFN-gamma driven STAT1 reporter signal. hit rate 2.6% among 200,000. NIH 3T3 STAT1-luciferase reporter, luminescence; 100% = IFN-gamma alone, no compound. activation (% of control), % at 5.5 µM;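 active = activation above the screen-wide mean activation plus 3 SD, cut at about 130% in these data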;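 also: raw ratio to IFN-gamma control signal so 100% means no change and 0% no light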
STAT1 activ conf = confirmation of STAT1 signaling activators. hit rate 97% among 1,200. NIH 3T3 STAT1-luciferase reporter, IFN-gamma potentiation, luminescence; 100% = IFN-gamma EC80 alone, no compound. AID 1262. activation (% of control), % at 5.7 µM. shares compounds with STAT1 act;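 active = activation above a set limit carried over from the earlier primary STAT1 screen, cut at about 140% in these data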;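 also: simple ratio to median IFN-gamma plus DMSO wells so 0% means no light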
NFkB act STAT1ct = counter-screen for STAT1 activators: NF-kappaB activation. shares compounds with STAT1 act. activation (% of control), % at 5.7 µM. hit rate 43% among 1,200. HEK293T NF-kB luciferase reporter, TNF-alpha stimulated, luminescence; 100% = TNF-alpha with vehicle only;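 active = activation above the mean of solvent-only control wells plus 3 SD, set per campaign, cut at about 130% in these data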;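 also: TNF-alpha given at a submaximal dose yielding about 80% of full reporter signal; values are well signal over median control so 100% means no change and 0% no light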
STAT3 act STAT1c = human STAT3 activation in STAT1 activator counter-screen; shares compounds with STAT1 act; U3A cells STAT3-luciferase reporter, IL-6, luminescence; cells lack STAT1; 100 = IL-6 alone, no compound effect; activation (% of control), % at 5.7 µM; hit rate 46% among 1,200;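 active = activation above the solvent-only control well mean plus 3 SD, set per plate batch, cut at about 110% in these data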;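 also: 0% = no luminescence and 100% = median IL-6 plus DMSO wells; higher means more STAT3 reporter activation so hits are non-selective activators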
Active calls of the source: *; / = not tested or not shown.

SMILES | FLuc act counter | APP 5'UTR act | Rad51 HR inh | NF-kB neuron act | FLuc inhib CS | STAT1 act | STAT1 activ conf | NFkB act STAT1ct | STAT3 act STAT1c
N/C(=N\OC(=O)COc1ccc(Cl)cc1Br)c1ccncc1 | 0.8 | 120 | -37 | 5.8* | 16 | 157* | 198* | 142* | 122*
COC(=O)C1CCN(Cc2cn(-c3ccccc3)nc2-c2ccc3c(c2)OCO3)CC1 | 1.1 | -1 | -6 | 1.2 | -5 | 104 | / | / | /
COc1ccc2oc(C(=O)c3ccccc3)c(N)c2c1 | 0.8 | 144* | -9 | 6.1* | 17 | 174* | 175* | 141* | 107
COc1ccc2cc(-c3csc(-c4cccnc4)n3)ccc2c1 | 0.7 | 6 | 3 | 2.6 | 27 | 124 | / | / | /
C/C(=N\N=C\c1ccc(N(C)C)cc1)c1cccc([N+](=O)[O-])c1 | 0.9 | 27 | / | 2.2 | 11 | 125 | / | / | /
COC(=O)CSc1nnc(CNc2ccc(Cl)cc2)n1-c1ccccc1 | 1.1 | -5 | -10 | 1 | -9 | 101 | / | / | /
Cc1ccc2oc(-c3ccc(NC(=O)CC(C)C)cc3)nc2c1 | 0.8 | 119 | 1 | 2.4 | 20 | 154* | 212* | 130 | 108
Cc1ccc(/C=C/C(=O)N2CCc3ccccc32)o1 | 0.2 | 168* | -4 | 8.2* | 75* | 180* | 224* | 138* | 109
CC(=O)Nc1ccc2oc(C)nc2c1 | 1 | 15 | -2 | 1.1 | -5 | 107 | / | / | /
COc1ccc(-n2c(=O)c3c4c(sc3n3c(=S)[nH]nc23)COC(C(C)C)C4)cc1 (stereo not drawn) | / | / | 13 | / | / | / | / | / | /
COc1ccc(CC(=O)Nc2nnc(C(C)C)s2)cc1 | 1 | 16 | 14 | 1.4 | -1 | 102 | / | / | /
CCN1CNC(=S)N(C(C)c2ccccc2)C1 (stereo not drawn) | 1 | 14 | 4 | 1.8 | -3 | 108 | / | / | /
COc1ccc2c(c1OC)C(=O)OC2Nc1nc(-c2ccc(-c3ccccc3)cc2)cs1 (stereo not drawn) | 0.3 | 179* | -3 | 11* | 74* | 181* | 232* | 135* | 98
S=C(c1ccc(-c2ccc(Cl)cc2)o1)N1CCCCC1 | 0.3 | 184* | 0 | 4.9* | 71* | 181* | 222* | 138* | 115*
CC(C)NC(=O)NC(=O)COc1ccc(Br)cc1Br | 0.5 | 203* | 6 | 5.1* | 47 | 179* | 235* | 123 | 101
COCC(=O)Nc1c(C(=O)Nc2ccc3c(c2)OCCO3)oc2ccccc12 | 1 | 195* | / | 2.4 | -2 | 176* | 176* | 140* | 104
CC1CC1C(=O)Nc1ccc(-c2ccccc2)cc1 (stereo not drawn) | 0.9 | 121 | 2 | 3.3* | 14 | 155* | 162* | 127 | 97
CC(=O)c1c(C)nc(-c2ccc(Cl)cc2)nc1N | 0.8 | 116 | 1 | 1.1 | 17 | 152* | 175* | 140* | 146*
CN1C(=O)/C(=C/C=C2\SCCN2C)SC1=S | 1 | 174* | -74 | 4.4* | 3 | 159* | 224* | 113 | 99
CCOc1ccccc1NC(=S)N1CCC(NC(=O)C(C)(C)C)CC1 | 1 | -7 | -4 | 1 | -4 | 96 | / | / | /
Cc1cc(C(=O)COC(=O)CC2Sc3ccccc3NC2=O)c(C)n1-c1ccc(Br)cc1 (stereo not drawn) | 1 | 8 | -10 | 0.82 | -1 | 107 | / | / | /
O=C(Nc1ccc2oc(-c3ccccc3Cl)nc2c1)c1ncn[nH]1 | 0.6 | 60 | 3 | 5.1* | 45 | 156* | 204* | 132 | 114*
Clc1ccc(-c2csc(N3CCOCC3)n2)cc1 | 0.8 | 118 | -7 | 4.9* | 22 | 160* | 176* | 139* | 96
CCCC(=O)Oc1ccc(-c2nccc(C(OC)OC)n2)cc1 | 0.8 | 10 | 2 | 1.3 | 17 | 100 | / | / | /
COc1cc(NC(=O)c2ccccc2Cl)ccc1NC(=O)c1cccs1 | 0.9 | 85 | 0 | 1.3 | 6 | 153* | 181* | 134* | 98
SMILES | FLuc act counter | APP 5'UTR act | Rad51 HR inh | NF-kB neuron act | FLuc inhib CS | STAT1 act | STAT1 activ conf | NFkB act STAT1ct | STAT3 act STAT1c
O=C(Nc1ccc(-c2nc3ncccc3o2)cc1)c1ccco1 | 0.8 | 92 | -3 | 2.7 | 24 | 160* | 173* | 126 | 102
COC(=O)c1sccc1NC(=O)Nc1cccc(C)c1 | 0.8 | 5 | 8 | 1.3 | 16 | 159* | 177* | 134* | 123*
Cc1ccc(/C([O-])=C(/C(=S)NCCN2CCOCC2)[n+]2ccccc2)cc1[N+](=O)[O-] | 1 | -2 | 1 | 1.1 | -3 | 104 | / | / | /
COCCNc1nnc(SC(C)C(=O)Nc2ccc(-c3nc4ccc(C)cc4s3)cc2)s1 (stereo not drawn) | 0.7 | -14 | 5 | 4.5* | 32 | 160* | 200* | 123 | 102
Cc1ccc2c(c1)[nH]c1c(=O)n(CCC3=CCCCC3)cnc12 | 1.1 | -2 | 0 | 1.1 | -11 | 99 | / | / | /
Cc1ccc(C(=O)c2cc3ccccc3o2)cc1 | 0.4 | 148* | 1 | 3.9* | 57* | 157* | 195* | 139* | 103
O=C(N/N=C/c1cn(-c2ccccc2)nc1-c1cccnc1)c1cccnc1 | 0.9 | -9 | 5 | 0.71 | 13 | 97 | / | / | /
CCOCC(=O)Nc1c(C(=O)Nc2ccc3c(c2)OCCO3)oc2ccccc12 | 1 | 129 | 6 | 1.4 | 1 | 155* | 160* | 142* | 103
COc1cccc(CNC(=O)CCC2CCCN(C(=O)c3ccc(OC)o3)C2)c1 (stereo not drawn) | 1 | -2 | 7 | 1.6 | 0 | 102 | / | / | /
COC(=O)C1=C(C)Nc2nc(SCc3ccccc3)[nH]c(=O)c2C1c1cccs1 (stereo not drawn) | 1 | -11 | / | 0.95 | 2 | 93 | / | / | /
Brc1ccc(-c2csc(N3CCOCC3)n2)cc1 | 0.9 | 107 | 3 | 3.4* | 9 | 151* | 190* | 137* | 101
O=C(NCc1ccccc1)NC(=O)c1ccccc1 | 1 | 10 | -8 | 1.7 | -2 | 105 | / | / | /
Cc1cc(C)nc(SC(C)CNS(=O)(=O)c2ccccc2)n1 (stereo not drawn) | 1 | 14 | -5 | 1.1 | -4 | 95 | / | / | /
CCCCS(=O)(=O)/C=C\C=C/S(=O)(=O)CCCC | 1.1 | -98 | / | 0.13 | -7 | 307* | 210* | 121 | 99
CN(c1nc2nonc2nc1NC1CC1)C1CCOC1 (stereo not drawn) | 1.1 | -4 | 7 | 1.1 | -8 | 99 | / | / | /
COc1ccc(-c2noc(-c3ccco3)n2)cc1OC | 0.7 | 124 | 8 | 5.7* | 32 | 152* | 202* | 137* | 119*
COc1ccc(-c2cc(C(=O)O)c(C)o2)cc1OC | 0.9 | 99 | 7 | 2.4 | 10 | 152* | 218* | 79 | 112*
